Experimental data reported in ChEMBL document CHEMBL1141719, “Naphthylphenstatins as tubulin ligands: synthesis and biological evaluation” (Bioorg Med Chem, 2008).
“And” between values parts separate entries of the source, which are not always exact repeats. Identical values can stand only once.

Columns and labels:
[1] = Inhibition of calf brain tubulin polymerization relative to control; design: species or system Bos taurus
Procedure, shortened: (§1)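 Calf brain microtubule protein was purified by two cycles of temperature-dependent assembly/disassembly. Assay used 1.0 mg/mL MTP in 0.1 M MES, 1 mM EGTA, 1 mM MgCl2, 1 mM β-ME, 1.5 mM GTP, pH 6.7, with 4% DMSO. Ligand was preincubated 30 min at 20 °C, then 10 min on ice, and assembly started by shift from 4 °C to 37 °C. Turbidity was followed against a no-ligand control. Inhibition is percent of control, mean of at least three experiments.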

A549 = assay: Cytotoxicity against human A549 cells after 72 hrs by XTT assay; format: functional, cell-based
HT-29 = assay: Cytotoxicity against human HT-29 cells after 72 hrs by XTT assay; format: functional, cell-based
Bos taurus [2] = organism: Bos taurus; assay: Inhibition of calf brain tubulin polymerization at 30 uM relative to control; procedure, shortened: as §1
HeLa = assay: Cytotoxicity against human HeLa cells after 72 hrs by XTT assay; format: functional, cell-based
Procedure, shortened: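 HeLa (1.5 × 10³/well), HT-29 (3 × 10³/well) or A-549 (5 × 10³/well) cells seeded in 100 µL and allowed to attach for 24 h at 37 °C, 5% CO₂. Compounds at a range of concentrations for 72 h. Then XTT/PMS reagent added for 4 h, with absorbance read at 490 nm (reference 655 nm). IC50 is the concentration giving 50% inhibition of proliferation, mean of at least six experiments.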

Bos taurus [3] = organism: Bos taurus; assay: Inhibition of calf brain tubulin polymerization at 20 uM relative to control; procedure, shortened: as §1
Bos taurus [4] = organism: Bos taurus; assay: Inhibition of calf brain tubulin polymerization at 40 uM relative to control; procedure, shortened: as §1

inhibition (Bos taurus [3])	SMILES	IC50 (A549; a549)	IC50 (HT-29; Homo sapiens, HT-29, 72 h)	IC50 (HeLa; Homo sapiens, HeLa, 72 h)	other results
38%	COc1cc(/C(=N/OC(C)=O)c2ccc3ccccc3c2)cc(OC)c1OC		1 µM	0.001 µM	
0%	COc1cc(C(c2ccc3ccccc3c2)n2ccnc2)cc(OC)c1OC (stereo unspecified)		10 µM		IC50 (HT-29; ht-29): > 10 µM
0%	COc1ccc(/C(=N\NC(C)=O)c2ccc3ccccc3c2)c(OC)c1OC				
0%	COc1cc(/C(=N\NC(C)=O)c2ccc3ccccc3c2)cc(OC)c1OC				
0%	COc1ccc(/C(=N\OC(C)=O)c2ccc3ccccc3c2)c(OC)c1OC	> 10 µM	10 µM	1.2 µM	IC50 (A549; Homo sapiens, A549, 72 h): 10 µM; IC50 (HT-29; ht-29): > 10 µM
0%	COc1ccc(/C(=N\N)c2ccc3ccccc3c2)c(OC)c1OC				
0%	COc1ccc(C(O)c2ccc3ccccc3c2)c(OC)c1OC (stereo unspecified)	> 10 µM		10 µM	IC50 (A549; Homo sapiens, A549, 72 h): 10 µM
0.25% and 4%	COc1ccc(C(=O)c2ccc3ccccc3c2)c(OC)c1OC	1.7 µM and > 10 µM			IC50 (HeLa; hela): 4 µM
15%	COc1cc(/C(=N\OC(=O)OC(C)(C)C)c2ccc3ccccc3c2)cc(OC)c1OC		10 µM		IC50 (HT-29; ht-29): > 10 µM
10% and 5%	COc1cc(C(OC(C)=O)c2ccc3ccccc3c2)cc(OC)c1OC (stereo unspecified)	1.2 µM and > 10 µM			IC50 (HeLa; hela): 10 µM and 3.8 µM

More lines, now with the values behind:

SMILES	inhibition (Bos taurus [3])	IC50 (A549; a549)	IC50 (HT-29; Homo sapiens, HT-29, 72 h)	IC50 (HeLa; Homo sapiens, HeLa, 72 h)	other results
COc1cc(C(=O)c2ccc3ccccc3c2)cc(OC)c1OC		0.043 µM			IC50 [1]: 1.1 µM
COc1ccc(/C(=N\OC(=O)OC(C)(C)C)c2ccc3ccccc3c2)c(OC)c1OC			10 µM		IC50 (HT-29; ht-29): > 10 µM
COc1ccc(/C(=N/O)c2ccc3ccccc3c2)c(OC)c1OC		> 10 µM	1 µM	0.4 µM	inhibition (Bos taurus [2]): 0%; IC50 (A549; Homo sapiens, A549, 72 h): 10 µM
COc1ccc(C(OC(C)=O)c2ccc3ccccc3c2)c(OC)c1OC (stereo unspecified)	26%			2.7 µM	IC50 (A549; Homo sapiens, A549, 72 h): 10 µM
COc1cc(/C(=N/N)c2ccc3ccccc3c2)cc(OC)c1OC			10 µM		inhibition (Bos taurus [2]): 0%
CO/N=C(/c1cc(OC)c(OC)c(OC)c1)c1ccc2ccccc2c1	4%		1 µM		
COc1ccc(C(=O)c2cc(OC)c(OC)c(OC)c2)cc1O [PHENSTATIN]					IC50 [1]: 2.5 µM
COc1cc(/C(=N/O)c2ccc3ccccc3c2)cc(OC)c1OC		> 10 µM	1.8 µM	1.5 µM	inhibition (Bos taurus [2]): 0%; IC50 (A549; Homo sapiens, A549, 72 h): 10 µM
COc1ccc(/C=C\c2cc(OC)c(OC)c(OC)c2)cc1O [COMBRETASTATIN A4]	100%			2.7 µM	IC50 [1]: 3 µM
COc1cc(/C(=N\OC(C)=O)c2ccc3ccccc3c2)cc(OC)c1OC	10%				
COc1cc(C(O)c2ccc3ccccc3c2)cc(OC)c1OC (stereo unspecified)					inhibition (Bos taurus [4]): 0%
COc1ccc(C(C)(O)c2ccc3ccccc3c2)c(OC)c1OC (stereo unspecified)	3%			1 µM	IC50 (A549; Homo sapiens, A549, 72 h): 10 µM
CN/N=C(/c1cc(OC)c(OC)c(OC)c1)c1ccc2ccccc2c1					inhibition (Bos taurus [2]): 31%
COc1cc(/C(=N/NC(C)=O)c2ccc3ccccc3c2)cc(OC)c1OC		> 10 µM	10 µM	10 µM	inhibition (Bos taurus [2]): 35%; IC50 (HeLa; hela): > 10 µM; IC50 (A549; Homo sapiens, A549, 72 h): 10 µM; IC50 (HT-29; ht-29): > 10 µM
